Screens (PubChem BioAssay)
ASAP1 GAP inh = inhibitors of human ASAP1 ArfGAP activity; Q9ULH1; ASAP1-stimulated ARF1 GTP hydrolysis, GDP FP detection; inhibition, % at 16.5 µM; 360,000 compounds, 0.19% hits; AID 624377
TDP2 absorb = blocks human TDP2 phosphodiesterase activity; recombinant TDP2, T5PNP hydrolysis, p-nitrophenol absorbance 415 nm; inhibition, % at 12.8 µM; 370,000 compounds, 0.34% hits; AID 720702;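 active means inhibition above the mean of all tested compounds plus 3 SD, set per campaign, cut at about 25% in these data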
Target sequence (O95551 whole entry, looked up): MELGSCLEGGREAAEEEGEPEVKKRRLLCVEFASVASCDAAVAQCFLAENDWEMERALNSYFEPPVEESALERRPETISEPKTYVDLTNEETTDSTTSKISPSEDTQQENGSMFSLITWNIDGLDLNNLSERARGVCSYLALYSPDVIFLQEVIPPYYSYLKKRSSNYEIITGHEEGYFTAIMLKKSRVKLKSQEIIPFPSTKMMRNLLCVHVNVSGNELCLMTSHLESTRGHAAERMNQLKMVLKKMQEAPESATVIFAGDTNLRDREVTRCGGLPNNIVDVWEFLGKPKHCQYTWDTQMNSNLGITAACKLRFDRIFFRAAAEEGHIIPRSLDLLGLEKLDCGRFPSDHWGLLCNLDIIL
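Assay system: Recombinant human TDP2 | Quantity: 120 nM TDP2 per well | Incubation: 2 h at 37 °C | Signal: Epi absorbance | Evaluation: Percent inhibition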
LEDGF integ inh = blocks HIV-1 LEDGF/p75-dependent DNA integration; TR-FRET IN-LEDGF/p75 DNA integration, Eu/Cy5; AID 743269; 370,000 compounds, 0.64% hits; inhibition, % at 3.7 µM;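 active means inhibition above the screen-wide mean plus 3 SD, cut at about 13% in these data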;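 further: signal is the Cy5 over europium emission ratio at 671 and 618 nm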
ARFGAP1 inh = inhibitors of rat ARFGAP1. inhibition, % at 16.5 µM. Q62848. AID 651572. Arfgap1-stimulated ARF1 GTP hydrolysis, GDP FP detection. 360,000 compounds, 0.26% hits;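 active means inhibition above a per-plate limit, mean inhibition of low control wells plus 3 SD, cut at about 25% in these data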
Target sequence (Q62848 1-136 limits assumed): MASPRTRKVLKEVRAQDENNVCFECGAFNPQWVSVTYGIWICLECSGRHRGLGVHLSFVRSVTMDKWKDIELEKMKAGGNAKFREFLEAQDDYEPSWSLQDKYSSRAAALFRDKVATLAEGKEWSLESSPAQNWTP
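Material: rat Arfgap1 GAP domain (His6, aa 1-136), purified enzyme. Also added: human ARF1(Δ1-17)-GTP substrate. Compound dosing: 16.5 µM single point, 1.26% DMSO. Timing: enzyme reaction 120 min at 25 °C after 20 min preincubation. Signal: GDP detection by fluorescence polarization. Read-out basis: percent inhibition of GAP-stimulated GDP formation, scaled between DMSO and no-Arfgap1 medians.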
UHRF1 MBD2 ctr = human UHRF1 methylated DNA binding inhibitors | Q96T88 | UHRF1 binding to methylated oligo, TR-FRET | inhibition, % at 4.4 µM | 370,000 compounds, 0.75% hits | AID 687016; in the data active means inhibition above about 21%;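 further: UHRF1 SRA domain binding a hemimethylated CpG hairpin DNA probe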
MBD2 DNA inh = MBD2-methylated oligo binding inhibition; Q9UBB5; 370,000 compounds, 0.31% hits; inhibition, % at 4.4 µM; TR-FRET, MBD2 binding to methylated oligonucleotide; in the data active means inhibition above about 13%
TDP2 confirm = confirmation of human TDP2 inhibitors | 1,100 compounds, 22% hits | shares compounds with TDP2 absorb | inhibition, % at 12.8 µM | recombinant human TDP2, absorbance read-out
Each line names hits and unclear results; the compound was inactive in the other large screens (follow-up assays come after a bar, where shown). Compounds with a hit are over-represented: about 2% of the library has one in this group of screens. Unless noted, no stated cut-off is given here; in the data, active means inhibition above about 25%; inactive means the rest.

CN(CCCC(=O)Nc1ccc(OC(F)F)cc1)S(=O)(=O)c1ccc(F)cc1	TDP2 absorb 28 | TDP2 confirm inactive
CCOC(=O)c1ccc(Nc2nc(C)cc(C)n2)cc1	none
CCCCn1c(N)c(N(CC(C)C)C(=O)c2cccc(OCc3ccccc3)c2)c(=O)[nH]c1=O	TDP2 absorb 25 | TDP2 confirm inactive
CC(=O)NC1C(=O)N(CCN2CCOCC2)c2ccc(F)cc21 (centres undefined)	TDP2 absorb 32 | TDP2 confirm 31
CCCC[C@H](C(=O)N(C)c1ccccc1)[C@@H](O)c1ccc2ccccc2c1	none (no result: ASAP1 GAP inh, ARFGAP1 inh)
N#CC1=C(N)Oc2n[nH]c(-c3cccs3)c2C1c1cccs1 (centres undefined)	TDP2 absorb 29 | TDP2 confirm inactive
Brc1cc2c(cc1CN1CCc3ccccc3C1)OCO2	TDP2 absorb 26 | TDP2 confirm inactive
CCCCCn1c(=O)[nH]c2cc(C(=O)N3CCN(c4ccc(C(C)=O)cc4)CC3)ccc2c1=O	none
CC(C)(C)c1ccc(O)c(N=Cc2cc3c(cc2[N+](=O)[O-])OCO3)c1	none
O=C(Nc1c(-c2ccc(Cl)cc2)[nH][nH]c1=O)c1ccc(Br)cc1	TDP2 absorb 38 | TDP2 confirm inactive
CCN(CC)C(=O)CC[C@H]1CC[C@]2(CCCN(Cc3cccc4ccccc34)C2)O1	none (no result: ASAP1 GAP inh, ARFGAP1 inh)
CCOC(=O)Cc1csc(NC(=O)c2c(-c3ccccc3)noc2C)n1	none
CCCCNC(=O)C[C@H]1C[C@@]2(C(=O)OC)C(=C[C@H](C3CCCC3)O[C@@H]2C)N(Cc2ccc(Cl)cc2Cl)C1=O	none (no result: ASAP1 GAP inh, ARFGAP1 inh)
CC(=O)NC1=NN(c2ccccc2)C(=O)C1	TDP2 absorb 55 | TDP2 confirm inactive
O=C(Nc1ccc(F)cc1)OC1CC2CC1[C@H]1CCCCN1C2 (some centres undefined)	none (no result: ASAP1 GAP inh, ARFGAP1 inh)
O=C(Cc1ccccc1)NN1C(=O)/C(=C/c2ccc(C(=O)O)cc2)SC1=S	TDP2 absorb 26 | TDP2 confirm inactive
CCOc1ccc(S(=O)(=O)N2CCCCC2)cc1NC(=O)c1c(CC)noc1C	TDP2 absorb 25 | TDP2 confirm inactive
C[C@H]1COc2cc(Br)ccc2S(=O)(=O)N1Cc1cn(CCC2OCCCO2)nn1	none (no result: ASAP1 GAP inh, ARFGAP1 inh)
O=C(Nc1cccc2nsnc12)c1ccc(-c2ccc(Br)cc2)o1	TDP2 absorb 25 | TDP2 confirm inactive
COC(=O)c1ccc(Oc2ccc3nncn3n2)cc1	none
Cc1cc(C(F)(F)F)nn1CC(=O)NCc1ccco1	TDP2 absorb 31 | TDP2 confirm inactive
CN1C(=O)c2cc(NC(=O)c3ccccc3)ccc2OC[C@H]2O[C@@H](CC(=O)NCC3CC3)CC[C@@H]21	none (no result: ASAP1 GAP inh, ARFGAP1 inh)
Cc1oc(-c2ccccc2F)nc1CS(=O)(=O)CC(=O)NC(C)CCc1ccccc1 (centres undefined)	TDP2 absorb 27 | TDP2 confirm inactive
CCOC(=O)c1sc(NC(C)=O)c(C(=O)OCC)c1C	none
CC(COc1cccc(Br)c1)CN1CCC(C(O)(c2ccccc2)c2ccccc2)CC1 (centres undefined)	none (no result: ASAP1 GAP inh, ARFGAP1 inh)
C[C@H]1[C@@H](NC(=O)C2CCCCC2)CC[C@@]23CCCN2C(=O)CCC[C@@H]13	none (no result: ASAP1 GAP inh, ARFGAP1 inh)
N#CC1=C(N)Oc2n[nH]c(-c3cccs3)c2C1c1ccccc1C(=O)O (centres undefined)	none
Cc1ccccc1S(=O)(=O)Cc1ccc(C(=O)NCc2ccc(F)cc2)o1	none
Cc1ccc(C(=O)N/N=C/c2ccc(-c3ccc(Br)cc3[N+](=O)[O-])o2)o1	TDP2 absorb 27 | TDP2 confirm inactive
CCOC(=O)C1=C(C)N[C@@]2(O)c3ccccc3C(=O)[C@@]12O	TDP2 absorb 36 | TDP2 confirm 29
COc1ccc(CNc2ccc(C)cc2)cc1Br	none
O=C(CSc1nnc(-c2ccc(Cl)cc2)n1-c1ccccc1)Nc1ccc(Oc2ccccc2)cc1	none (no result: ASAP1 GAP inh, ARFGAP1 inh)
O=c1[nH]c2ccc(S(=O)(=O)N3CCCC3)cc2o1	none (no result: ASAP1 GAP inh, ARFGAP1 inh)
CS(=O)(=O)c1cccc(C(=O)Nc2cccc(-c3nc4ccccc4[nH]3)c2)c1	TDP2 absorb 25, UHRF1 MBD2 ctr 21 | TDP2 confirm inactive
COc1ccccc1CN1CCN(Cc2ccco2)CC1	TDP2 absorb 28 | TDP2 confirm inactive
CCCCn1nnnc1C(CCSC)N1CCN(C/C=C/c2ccccc2)CC1 (centres undefined)	none
CCOC(=O)C1=C(Cc2ccc(C)cc2)C(=O)c2ccccc2C1=O	TDP2 absorb 31 | TDP2 confirm 27
C=CCN1C(=O)[C@@H](CC(=O)NCCCOC)[C@]2(C(=O)OCC)CCCCC/C=C/12	none (no result: ASAP1 GAP inh, ARFGAP1 inh)
COc1ccc(C)cc1NC(=O)C(NCC(O)c1ccccc1)c1ccccc1 (centres undefined)	TDP2 absorb 26 | TDP2 confirm inactive
O=C(COC(=O)C1CCC1)Nc1cc(S(=O)(=O)N2CCCCC2)ccc1Cl	none
Cc1ccc(S(=O)(=O)c2c(N)n(CCCO)c3nc4ccccc4nc23)cc1	TDP2 absorb 54 | TDP2 confirm inactive
CCC(C(=O)Nc1ccccc1N1CCCC1)c1cccc(C)c1 (centres undefined)	none (no result: ASAP1 GAP inh, ARFGAP1 inh)
O=C1CCC(=O)N1CC(=O)N1CCCc2ccccc21	TDP2 absorb 25 | TDP2 confirm inactive
COc1ccc(C=NNC(=O)CCCC(=O)NN=Cc2ccc(OC)c(OC)c2)cc1OC	none
COC(=O)[C@]12C[C@H](CC(=O)NCc3cccc(C(F)(F)F)c3)C(=O)N(Cc3ccc(Cl)cc3Cl)C1=C[C@H](C(C)(C)C)O[C@@H]2C	none (no result: ASAP1 GAP inh, ARFGAP1 inh)
CC1=NN(c2ccccc2)C(=O)C1=C(C)C	TDP2 absorb 37 | TDP2 confirm inactive
O=C(O)C1Nc2c(Cl)cc(Cl)c(Cl)c2C2C=CCC12 (centres undefined)	none
COc1ccc(OC)c(C(=O)COC(=O)c2ccc(C)o2)c1	TDP2 absorb 29 | TDP2 confirm inactive
COc1ccc(C)cc1NC(=O)C(OC(=O)CNC(=O)c1cc(C)cc(C)c1)c1ccccc1 (centres undefined)	none
CC(C)=CCC/C(C)=C/C[C@]12C[C@H](C(=O)O)N(C(=O)OC(C)(C)C)[C@@H]1N(C(=O)OC(C)(C)C)c1ccccc12	none (no result: ASAP1 GAP inh, ARFGAP1 inh)
Cc1nc2scc(C)n2c(=O)c1S(=O)(=O)NCc1ccc(F)cc1	TDP2 absorb 25 | TDP2 confirm inactive
C=CCN1C(=O)[C@H](CC(=O)NCc2ccc(C)o2)[C@@]2(C(=O)OCC)CCCC=C12	none (no result: ASAP1 GAP inh, ARFGAP1 inh)
COC(=O)[C@]12C[C@H](CC(=O)NCCC(C)C)C(=O)N(CCc3ccc(OC)c(OC)c3)C1=C[C@H](C1CCCC1)O[C@@H]2C	none (no result: ASAP1 GAP inh, ARFGAP1 inh)
COc1ccc2c(c1)NC1(O)c3ccccc3C(=O)C21O (centres undefined)	none
COc1ccc(C(=O)Nc2nc3c(s2)Cc2cc(OC)ccc2-3)cc1	TDP2 absorb 32 | TDP2 confirm 38
CNC(=O)Cn1ncc2c(C)n(Cc3ccc(C)cc3)c(C)c2c1=O	none
